The results in this text go back to ChEMBL document CHEMBL1275258, “Correlation between azole susceptibilities, genotypes, and ERG11 mutations in Candida albicans isolates associated with vulvovaginal candidiasis in China” (2010).

Holding throughout (type): functional
For assay [1], the system named is Candida albicans. The assay can be described thus: Antifungal activity against Candida albicans isolate O with CAI genotype by broth microdilution method. Summed up:
(§1)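 CLSI (formerly NCCLS) M27-A2 broth microdilution with fluconazole and itraconazole against clinical C. albicans isolates grouped by source (oral or vaginal) and CAI genotype. Trays incubated at 35°C for 24 h. MIC read as the lowest drug concentration giving a prominent drop in turbidity (50% growth inhibition) versus the drug-free control well. C. albicans ATCC 90028 and C. parapsilosis ATCC 22019 used as quality controls. Group values reported as geometric mean MIC50.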

In assay [2] the test system is Candida albicans. Nature of the assay: Antifungal activity against Candida albicans isolate V1 with CAI genotype by broth microdilution method. An outline of the steps:
as §1
On the technique in general: In broth dilution the organism is exposed to a series of concentrations in liquid medium.

The subject of assay [3] is Candida albicans. Nature of the assay: Antifungal activity against Candida albicans isolate V2 with CAI genotype by broth microdilution method. Summed up: as §1
For assay [4], the system named is Candida albicans. The assay can be described thus: Antifungal activity against Candida albicans isolate V3 with CAI genotype by broth microdilution method. Summed up:
as §1

Assay [5] deals with Candida albicans. Nature of the assay: Antifungal activity against Candida albicans isolate V4 with CAI genotype by broth microdilution method. An outline of the steps: as §1
Assay [6] has as its system Candida albicans. Nature of the assay: Antifungal activity against Candida albicans isolate V5 with CAI genotype by broth microdilution method. Summed up: as §1

Molecules are shown by their SMILES. In brackets after ≈: the same amount, converted by molar mass.

As to `OC(Cn1cncn1)(Cn1cncn1)c1ccc(F)cc1F` [FLUCONAZOLE], the MIC50 in assay [1] amounted to 0.356 µg/mL (≈ 1.16 µM); in assay [2] it was 0.375 µg/mL (≈ 1.22 µM); in assay [3], 0.218 µg/mL (≈ 0.712 µM); in assay [4], 0.735 µg/mL (≈ 2.4 µM); in assay [5], 2.04 µg/mL (≈ 6.67 µM); in assay [6], 3.36 µg/mL (≈ 11 µM).

Turning to `CCC(C)n1ncn(-c2ccc(N3CCN(c4ccc(OCC5COC(Cn6cncn6)(c6ccc(Cl)cc6Cl)O5)cc4)CC3)cc2)c1=O` (configuration not stated) [ITRACONAZOLE], the MIC50 in assay [1] amounted to 0.074 µg/mL (≈ 0.105 µM); in assay [2] it was 0.111 µg/mL (≈ 0.157 µM); in assay [3], 0.058 µg/mL (≈ 0.0822 µM); in assay [4] it was 0.107 µg/mL (≈ 0.152 µM); in assay [5], 0.255 µg/mL (≈ 0.361 µM); in assay [6], 0.297 µg/mL (≈ 0.421 µM).

A word on the MIC50: it is an inhibitory concentration at the 50% level, which refers to growth in some studies and to a panel of isolates in others.
